Data from publication PMC2773842 (Cellular and Molecular Life Sciences: CMLS, 2006).

Experiments:
[1] = molecular target: insulin-insulin interactions (chip-bound insulin) (Homo sapiens, UniProt P01308); assay type: binding; settings: peptide mixed with insulin analyte
Summary of the method: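 Biacore SPR with insulin immobilized either C-terminally (surface thiol coupling, up to 5000 RU) or N-terminally (amine coupling, up to 1000 RU). Test peptide was premixed with insulin analyte at 1, 5, 10 and 20 µM and flowed at 20 µl/min. Running buffer was 10 mM Na citrate pH 5 with 100 mM NaCl and 0.005% SP20. Curves are averages of three runs after blank subtraction.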

insulin hexamer = insulin hexamer (Homo sapiens, UniProt P01308); assay: ESI-MS analysis of insulin oligomer states in insulin/C-peptide mixtures
Chain of insulin hexamer (P01308 25-54 limits assumed): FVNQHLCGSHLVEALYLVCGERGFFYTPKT
Chain of insulin hexamer (P01308 90-110 limits assumed): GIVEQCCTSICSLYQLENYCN

chip-bound C-peptide = molecular target: T1, chip-bound C-peptide (Homo sapiens, UniProt P01308); assay: SPR binding of C-peptide in solution to chip-bound C-peptide
T1 sequence (P01308 57-87 limits assumed): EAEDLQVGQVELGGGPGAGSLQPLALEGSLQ
Summary of the method: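 Peptide was immobilised on the sensor chip by surface thiol coupling via the C-terminus (up to 5000 RU) or amine coupling via the N-terminus (up to 1000 RU). The same peptide was run as analyte at 20 µl/min, diluted from a 600 µM stock in H2O/HCl pH 5. Running buffers spanned pH 3–7 (citrate, bis-Tris or Tris/HCl, 10 mM) with 100 mM NaCl and 0.005% SP20.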

Chain of insulin-insulin interactions (chip-bound insulin) (P01308 25-54 limits assumed): as the sequence (P01308 25-54 limits assumed) above

effect on rate of dissociation in insulin-insulin SPR [1]: slightly reduce the rate of dissociation
binding of C-peptide in solution to chip-bound C-peptide (chip-bound C-peptide): no evidence for such binding
Substance: C-peptide
effects on insulin in ESI-MS compared with scrambled C-peptide (insulin hexamer; at low peptide concentrations): slightly more effects on insulin than scrambled C-peptide
insulin hexamer signals in ESI mass spectra (insulin hexamer; nano-ESI-MS, pH 5, insulin 30 µM and C-peptide 30 µM (1:1)): markedly decreased from their level in insulin solutions to an absence in insulin-C-peptide mixtures
